Rows were chosen to be rich in hits. Some 4.8% of all compounds tested hit in one or more screens of this group.
CSC inhib – blocks cancer stem cells. AID 2717. cancer stem cell-like cells viability, luminescence. inhibition, % at 7.5 µM. actives 1.1% (n = 300,000); in the data active means inhibition above about 75%; tested in HMLE shEcad cells
T cruzi inh – T. cruzi replication inhibition; T. cruzi beta-gal in NIH3T3, luminescence, 90 h; inhibition, % (test concentration not listed); actives 1.4% (n = 300,000);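 active means mean inhibition across valid replicates above about 55%, limit read from the data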;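 further: signal also drops with host cell toxicity which is not excluded here; higher percent means less beta-gal luminescence so fewer parasites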
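System: NIH/3T3 fibroblasts plus reporter T. cruzi. Medium: DMEM plus 2% FBS. Probe or stimulus: 5000 reporter trypomastigotes per well. Compound: single 50 nL compound addition per well in DMSO. Incubation: co-culture of at least 90 h after 3 h attachment. Detection: GalScreen β-gal luminescence, detergent lysis, 60 min. Evaluation: parasite load inhibition, %.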
Efflux pump inh – blocks antifungal efflux pumps in multiplex yeast assay. S. cerevisiae Candida pump triplex, Nile Red efflux. inhibition, % at 10 µM. actives 0.44% (n = 330,000);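 active means plate passing quality check with inhibition over a set limit, or well fluorescence over plate mean plus 4 SD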;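 further: Nile Red retained in pooled yeast measured as flow cytometry median fluorescence; higher means more Nile Red kept so more efflux inhibition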
Mot1-301 SUMO – blocks SUMOylation pathway, rescuing yeast Mot1-301 growth; S. cerevisiae Mot1-301 growth rescue, ATP luminescence, 38.5C; percent above DMSO median, 100 means doubled; actives 1% (n = 320,000); growth rescue, % at 18.8 µM; AID 2716;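 active means every valid replicate shows activation above 250% relative to neutral control wells; inactive means the rest, any valid replicate at or below 250%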
Beta cell apopt – blocks beta cell apoptosis; AID 435005; actives 0.8% (n = 300,000); INS-1E cytokine-induced death, ATP luminescence, 48 h; percent of positive-control rescue, neutral wells zero; protection from apoptosis, % (concentration not given with the values);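 active means Every replicate reaches about 75%, or at least half do and their mean reaches it too, limit read from the data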;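 further: higher means more ATP so stronger rescue from cytokine killing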
WT yeast gro inh – growth inhibition of WT yeast, mitochondrial fusion screen | AID 1362 | mitochondrial fusion phenotypic screen, WT strain | actives 2.1% (n = 190,000) | inhibition, % at 10 µM; in the data active means inhibition above about 58%; tested in S. cerevisiae
Each line names hits and unclear results; the compound was inactive in the other large screens.

Cc1ccc(S(=O)(=O)c2cc3ccccc3oc2=O)cc1	none
Cc1ccc2nc(SC(C(=O)Nc3ccc(F)cc3)c3ccccc3)[nH]c2c1 (stereo unspecified)	WT yeast gro inh 60.2
O=C(Nc1nnc(-c2ccc3c(c2)CCCC3)o1)c1ccccc1	CSC inhib 92, WT yeast gro inh 75
O=C(CCc1nnc(C2(c3ccc(Cl)cc3)CCC2)o1)N1CCCC(O)C1 (stereo unspecified)	none (no result: WT yeast gro inh)
O=C(C[C@@H]1C/C=C\CCC(=O)OC[C@H](Cc2ccccc2)NC1=O)N[C@@H](CO)Cc1ccccc1	none (no result: T cruzi inh, WT yeast gro inh)
Cc1nn(CCC(N)=S)c2nc(-c3cccs3)cc(C(F)(F)F)c12	WT yeast gro inh 75 (no result: CSC inhib)
CCc1nnc(NC(=O)CSc2nc3cccnc3n2Cc2ccccc2)s1	Mot1-301 SUMO 305
CCc1cc(-c2n[nH]c(C)c2-c2ccccc2Cl)c(O)cc1OC	CSC inhib 103 (no result: WT yeast gro inh)
Cc1ccccc1C(=O)Nc1nc(=S)ss1	none
Cc1cc(C)nc(N/N=C2/CCCC/C2=C\c2ccccc2)n1	T cruzi inh 70, Beta cell apopt 78
CC(C)Cn1c(-c2ccc(Cl)cc2)cnc1SCC(=O)N1CCOCC1	Mot1-301 SUMO 306.2
O=C(O)c1ccc(N=NNc2cccc([N+](=O)[O-])c2)cc1	none
Cc1cc(C)n(-c2nc(NCCCO)c3c4c(sc3n2)CCCC4)n1	Beta cell apopt 81
O=C(Nc1cc(S(=O)(=O)N2CCOCC2)ccc1-n1cncn1)c1ccc(Cl)cc1	T cruzi inh 63.1 (no result: WT yeast gro inh)
Cc1cc(NC(=O)/C=C/c2ccc(Cl)cc2)no1	CSC inhib 78
N#CC(c1ccccc1F)(c1ncc(C(F)(F)F)cc1Cl)N1CCOCC1 (stereo unspecified)	none (no result: CSC inhib)
CO/N=C\c1cc(C(=O)c2ccc(Cl)cc2Cl)cn1C	WT yeast gro inh 60 (no result: Beta cell apopt)
CCC1(c2ccccc2)NC(=S)N(c2ccc(C)cc2)N1 (stereo unspecified)	WT yeast gro inh 62 (no result: CSC inhib, Mot1-301 SUMO)
CCCOc1ccc(N2C(=O)CC(N(CCc3ccc(OC)c(OC)c3)C(=S)Nc3ccccc3)C2=O)cc1 (stereo unspecified)	T cruzi inh 63.7
COc1ccc(-c2cc3ccccc3oc2=O)cc1NC(=O)c1ccc([N+](=O)[O-])o1	T cruzi inh 55.9, Beta cell apopt 82.1 (no result: CSC inhib)
Cc1ccc2nc(-c3ccc(-c4cccc(Cl)c4)cc3)c(NCc3ccccc3)n2c1	CSC inhib 91.1, Beta cell apopt 121.1 (no result: WT yeast gro inh)
CCOCCCNC(=S)N1CCCC(c2nc3ccc(C)cc3[nH]2)C1 (stereo unspecified)	none
CCCCN(CCO)CCCC	none (no result: T cruzi inh, WT yeast gro inh)
Cc1ccc(COC(=O)CCN=C2NS(=O)(=O)c3ccccc32)cc1	none (no result: WT yeast gro inh)
CCOCC(O)CNc1ccccc1 (stereo unspecified)	none
CN(C)S(=O)(=O)c1ccc(C(=O)Nc2ccc3nc(N4CCOCC4)sc3c2)cc1	none (no result: T cruzi inh, WT yeast gro inh)
COc1ccc(NC(=O)COCC(=O)Nc2ccc(C)cc2)cc1	none (no result: WT yeast gro inh)
Cc1ccc(S(=O)(=O)N(C)CC(=O)O/N=C(\N)c2cccc([N+](=O)[O-])c2)cc1	none
Cc1cccc(-n2nc3c(c2NC(=O)C(C)C)CSC3)c1	none (no result: WT yeast gro inh)
COc1ccc(S(=O)(=O)N(C)C)cc1NC(=O)CN1C(=O)NC2(CCCC2)C1=O	none (no result: WT yeast gro inh)
O=C(N/N=C/c1ccc(O)c(O)c1)NC12CC3CC(CC(C3)C1)C2	none (no result: WT yeast gro inh)
CCOC(=O)c1c(-c2ccccc2)csc1NC(=O)CSc1nncs1	WT yeast gro inh 59.1
CCNC(=S)N/N=C/c1cn(Cc2ccc(F)cc2)c2ccccc12	CSC inhib 89.6
O=C(c1cccc(Br)c1)N1CCN(S(=O)(=O)N2CCOCC2)CC1	Mot1-301 SUMO 333
CCOc1ccc(NC(=O)CN(C)C(=O)c2ccc(=O)[nH]c2)cc1OCC	none (no result: WT yeast gro inh)
CC1CCc2sc(C(=O)NC3CCN(Cc4ccccc4)CC3)cc2C1 (stereo unspecified)	none (no result: T cruzi inh, WT yeast gro inh)
CC(Oc1ccc(Cl)cc1Cl)C(=O)NCCCCc1ccccc1 (stereo unspecified)	WT yeast gro inh 61.2
O=S(=O)(O)c1nc2ccccc2n1Cc1ccccc1	none
COc1ccc(-c2noc(CCCC(=O)Nc3ccc(C(N)=O)cc3)n2)cc1OC	none (no result: WT yeast gro inh)
CC(NC(=O)C1CCC(C(=O)NC(C)c2ccccc2)CC1)c1ccccc1 (stereo unspecified)	CSC inhib 110.0, Beta cell apopt 237.8 (no result: WT yeast gro inh)
C/C(=N\NC(=O)c1ccc(F)cc1)c1ccccn1	CSC inhib 104, Beta cell apopt 111 (no result: WT yeast gro inh)
COc1ccc(OCc2cccc(C(=O)NN)c2)cc1	none
CCCCC(=O)Nc1ccc(C(=O)NNC(=O)CCCOc2ccc(Cl)cc2Cl)cc1	none
Cc1c(Cl)ccc2c(C(=O)Nc3cc(C(C)(C)C)on3)cc(-c3ccccn3)nc12	T cruzi inh 61.2 (no result: Beta cell apopt, WT yeast gro inh)
CCN1CCN(CC(O)COCCOc2ccc(Br)cc2)CC1 (stereo unspecified)	none
Cc1nc(N/N=C/c2ccccn2)sc1C	Beta cell apopt 110.0 (no result: T cruzi inh)
CC1CCN(CCC(=O)N/N=C/c2ccc([N+](=O)[O-])cc2)CC1	none
O=C(CCc1c[nH]c2ccccc12)OCC(=O)N1CCN(S(=O)(=O)c2ccccc2)CC1	none (no result: WT yeast gro inh)
CCN1CCN(CCCNC(=O)c2ccc3c(c2)NC(=O)/C(=C\c2cccc(C)c2)S3)CC1	CSC inhib 121 (no result: WT yeast gro inh)
NS(=O)(=O)c1ccc(CCNC(=O)c2ccc(Cl)s2)cc1	none (no result: WT yeast gro inh)
Cc1ccccc1-c1noc(C23CC4CC(CC(C4)C2)C3)n1	WT yeast gro inh 81 (no result: Beta cell apopt)
O=C1CC(N(CCc2ccccc2)C(=S)Nc2ccccc2)C(=O)N1c1ccccc1 (stereo unspecified)	CSC inhib 78.6, WT yeast gro inh 70.8
CCC1(CC)NC(=O)N(CC(=O)OC(C)C(=O)Nc2ccc(NC(C)=O)cc2)C1=O (stereo unspecified)	none (no result: WT yeast gro inh)
CCOc1cc(CNc2ccccc2)cc(Br)c1OCC(=O)NC(C)(C)C	none
COc1ccc(-c2cc(C#N)nc(N3CCN(C)CC3)n2)cc1	T cruzi inh 66.3
COc1ccc(NC(=S)NCCSc2ccc(C)cc2)c(OC)c1	none (no result: WT yeast gro inh)
O=C(NCCN1CCOCC1)c1ccc2c(c1)N(Cc1ccccc1)C(=O)CS2	none
CCNC(=S)N/N=C/c1cn(Cc2ccccc2F)c2ccccc12	none
O=C(Nc1nc(=S)ss1)c1c(F)cccc1F	WT yeast gro inh 78.8
CCC(C(=O)Nc1cc(OC)c(NC(=O)c2ccccc2)cc1OC)c1ccccc1 (stereo unspecified)	CSC inhib 79 (no result: WT yeast gro inh)
Cc1ccc(N(C(=O)Nc2ccccc2)C2=NCC(C)S2)cc1 (stereo unspecified)	none
CN(C)S(=O)(=O)c1ccc(Cl)c(NC(=O)CN2CCN(Cc3ccc4c(c3)OCO4)CC2)c1	none (no result: WT yeast gro inh)
Cc1ccc(C(C)C)c(Oc2nnnn2-c2ccccc2)c1	WT yeast gro inh 66

Source: PubChem
